Source: ChEMBL document CHEMBL4406834, “Phenylthiazoles with nitrogenous side chain: An approach to overcome molecular obesity” (Eur J Med Chem, 2019)
In brackets after ≈: the same amount, converted by molar mass. Activity calls are given as the source filed them. No cut-off for these calls is given here.

How the values were obtained:
Staphylococcus aureus [1] = assay: Antibacterial activity against methicillin-resistant Staphylococcus aureus NRS384 USA300 after 18 to 20 hrs by broth microdilution assay; format: functional
Procedure, shortened: (§1)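 Broth microdilution per CLSI. Strains grown aerobically overnight on tryptone soy agar at 37 °C, adjusted to 0.5 McFarland, then diluted in cation-adjusted Mueller-Hinton broth to about 5 × 10^5 CFU/mL. Compounds (10 mg/mL DMSO stocks) serially diluted. Incubated aerobically at 37 °C for 18-20 h. MIC is the lowest concentration with no visible growth.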

[2] = Aqueous solubility of the compound in phosphate buffered saline assessed as concentration that produces no precipitate measured as OD at 540 nm; format: physicochemical
Staphylococcus aureus [3] = assay: Antibiofilm activity against methicillin resistant Staphylococcus aureus NRS384 USA300 assessed as disruption of matured biofilm formation at 4 x MIC incubated for 24 hrs by crystal violet staining based spectrophotometric analysis; format: functional, organism-based
Procedure, shortened: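 MRSA USA300 overnight culture diluted 1:100 in tryptic soy broth + 1% glucose. Biofilm formed for 24 h at 37 °C. Planktonic cells removed, then compounds added at 256 to 2 µg/mL in TSB for 24 h at 37 °C. Wells washed with PBS, stained with 0.1% crystal violet for 30 min, destained with ethanol, read at OD595. Percent eradication relative to DMSO; unpaired t test.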

Streptococcus pneumoniae [4] = assay: Bactericidal activity against methicillin-resistant Streptococcus pneumoniae ATCC 700677 incubated for 18 to 20 hrs followed by replating on tryptic soy agar plate and further incubated for 18 to 24 hrs by CLSI-based broth microdilution assay; format: functional
Procedure, shortened: (§2)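 MBC: after the broth microdilution MIC (CAMHB, ~5 × 10^5 CFU/mL, 37 °C, 18-20 h), 4 µL from wells without growth plated onto tryptic soy agar. Plates incubated 37 °C for 18-20 h. MBC is the lowest concentration giving 99.9% reduction in growth.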

Streptococcus pneumoniae [5] = assay: Bactericidal activity against cephalosporin-resistant Streptococcus pneumoniae ATCC 51916 incubated for 18 to 20 hrs followed by replating on tryptic soy agar plate and further incubated for 18 to 24 hrs by CLSI-based broth microdilution assay; format: functional; procedure, shortened: as §2
Enterococcus faecium [6] = assay: Bactericidal activity against vancomycin-resistant Enterococcus faecium ATCC 700221 incubated for 18 to 20 hrs followed by replating on tryptic soy agar plate and further incubated for 18 to 24 hrs by CLSI-based broth microdilution assay; format: functional; procedure, shortened: as §2
Enterococcus faecalis [7] = assay: Bactericidal activity against vancomycin-resistant Enterococcus faecalis ATCC 51299 incubated for 18 to 20 hrs followed by replating on tryptic soy agar plate and further incubated for 18 to 24 hrs by CLSI-based broth microdilution assay; format: functional; procedure, shortened: as §2
Streptococcus pneumoniae [8] = assay: Antibacterial activity against methicillin-resistant Streptococcus pneumoniae ATCC 700677 after 18 to 20 hrs by CLSI-based broth microdilution assay; format: functional; procedure, shortened: as §1
Listeria monocytogenes = assay: Antibacterial activity against Listeria monocytogenes ATCC 19111 after 18 to 20 hrs by CLSI-based broth microdilution assay; format: functional
Streptococcus pneumoniae [9] = assay: Antibacterial activity against cephalosporin-resistant Streptococcus pneumoniae ATCC 51916 after 18 to 20 hrs by CLSI-based broth microdilution assay; format: functional; procedure, shortened: as §1
Enterococcus faecium [10] = assay: Antibacterial activity against vancomycin-resistant Enterococcus faecium ATCC 700221 after 18 to 20 hrs by CLSI-based broth microdilution assay; format: functional; procedure, shortened: as §1
Enterococcus faecalis [11] = assay: Antibacterial activity against vancomycin-resistant Enterococcus faecalis ATCC 51299 after 18 to 20 hrs by CLSI-based broth microdilution assay; format: functional; procedure, shortened: as §1
Staphylococcus aureus [12] = assay: Bactericidal activity against vancomycin-resistant Staphylococcus aureus 12 incubated for 18 to 20 hrs followed by replating on tryptic soy agar plate and further incubated for 18 to 24 hrs by CLSI-based broth microdilution assay; format: functional; procedure, shortened: as §2
Staphylococcus aureus [13] = assay: Bactericidal activity against vancomycin-resistant Staphylococcus aureus 10 incubated for 18 to 20 hrs followed by replating on tryptic soy agar plate and further incubated for 18 to 24 hrs by CLSI-based broth microdilution assay; format: functional; procedure, shortened: as §2
Staphylococcus aureus [14] = assay: Bactericidal activity against methicilline-resistant Staphylococcus aureus NRS386 USA700 incubated for 18 to 20 hrs followed by replating on tryptic soy agar plate and further incubated for 18 to 24 hrs by CLSI-based broth microdilution assay; format: functional; procedure, shortened: as §2
Staphylococcus aureus [15] = assay: Bactericidal activity against methicilline-resistant Staphylococcus aureus NRS385 USA500 incubated for 18 to 20 hrs followed by replating on tryptic soy agar plate and further incubated for 18 to 24 hrs by CLSI-based broth microdilution assay; format: functional; procedure, shortened: as §2
Staphylococcus aureus [16] = assay: Bactericidal activity against methicilline-resistant Staphylococcus aureus NRS384 USA300 incubated for 18 to 20 hrs followed by replating on tryptic soy agar plate and further incubated for 18 to 24 hrs by CLSI-based broth microdilution assay; format: functional; procedure, shortened: as §2
Staphylococcus aureus [17] = assay: Bactericidal activity against methicilline-resistant Staphylococcus aureus NRS123 USA400 incubated for 18 to 20 hrs followed by replating on tryptic soy agar plate and further incubated for 18 to 24 hrs by CLSI-based broth microdilution assay; format: functional; procedure, shortened: as §2
Staphylococcus aureus [18] = assay: Bactericidal activity against methicilline-resistant Staphylococcus aureus NRS-119 incubated for 18 to 20 hrs followed by replating on tryptic soy agar plate and further incubated for 18 to 24 hrs by CLSI-based broth microdilution assay; format: functional; procedure, shortened: as §2
Staphylococcus aureus [19] = assay: Bactericidal activity against methicilline-sensitive Staphylococcus aureus NRS-107 incubated for 18 to 20 hrs followed by replating on tryptic soy agar plate and further incubated for 18 to 24 hrs by CLSI-based broth microdilution assay; format: functional; procedure, shortened: as §2
Staphylococcus aureus [20] = assay: Bactericidal activity against methicilline-sensitive Staphylococcus aureus ATCC 6538 incubated for 18 to 20 hrs followed by replating on tryptic soy agar plate and further incubated for 18 to 24 hrs by CLSI-based broth microdilution assay; format: functional; procedure, shortened: as §2
Staphylococcus aureus [21] = assay: Bactericidal activity against Staphylococcus aureus ATCC BAA42 incubated for 18 to 20 hrs followed by replating on tryptic soy agar plate and further incubated for 18 to 24 hrs by CLSI-based broth microdilution assay; format: functional; procedure, shortened: as §2
Staphylococcus aureus [22] = assay: Antibacterial activity against vancomycin-resistant Staphylococcus aureus 12 after 18 to 20 hrs by CLSI-based broth microdilution assay; format: functional; procedure, shortened: as §1
Staphylococcus aureus [23] = assay: Antibacterial activity against vancomycin-resistant Staphylococcus aureus 10 after 18 to 20 hrs by CLSI-based broth microdilution assay; format: functional; procedure, shortened: as §1
Staphylococcus aureus [24] = assay: Antibacterial activity against Staphylococcus aureus ATCC BAA42 after 18 to 20 hrs by CLSI-based broth microdilution assay; format: functional; procedure, shortened: as §1
Staphylococcus aureus [25] = assay: Antibacterial activity against intracellular methicillin resistant Staphylococcus aureus USA400 infected in mouse J774 cells assessed as intracellular bacterial cells at 2 times MIC concentration incubated for 24 hrs followed by re-plating on TSA plate for 18 to 22 hrs by serial dilution method; format: functional, organism-based
Procedure, shortened: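 J774 murine macrophages in DMEM + 10% FBS, 37 °C, 5% CO2, infected with MRSA USA400 at MOI ~10:1 for 1 h. Washed with gentamicin 100 µg/mL to kill extracellular bacteria. […] Cells lysed with 0.1% Triton-X, serially diluted in PBS, plated on TSA for 18-22 h, CFU counted. One-way ANOVA with Dunnett's test.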

Staphylococcus aureus [26] = assay: Bactericidal activity against methicillin-resistant Staphylococcus aureus USA400 assessed as reduction in bacterial burden at 5 times MIC after 24 hrs by time kill assay; format: functional, organism-based

C/C(=N\NC(=N)N)c1sc(-c2ccc(N3CCSC3)cc2)nc1C
MIC (Staphylococcus aureus [1]): > 128 µg/mL

C/C(=N\NC(=N)N)c1sc(-c2ccc(N3CCCCCCC3)cc2)nc1C
MIC (Staphylococcus aureus [1]): 128 µg/mL (≈ 333 µM)

C/C(=N\NC(=N)N)c1sc(-c2ccc(N3CCN(C)CC3)cc2)nc1C
MIC (Staphylococcus aureus [1]): 64 µg/mL (≈ 172 µM)

C/C(=N\NC(=N)N)c1sc(-c2ccc(N3CCCC3)cc2)nc1C
MIC (Staphylococcus aureus [1]): 16 µg/mL (≈ 46.7 µM)

C/C(=N\NC(=N)N)c1sc(-c2ccc(N3CC(O)C3)cc2)nc1C
MIC (Staphylococcus aureus [1]): 64 µg/mL (≈ 186 µM)

C/C(=N\NC(=N)N)c1sc(-c2ccc(C3CCCCC3)cc2)nc1C
solubility kinetic [2]: 2.7 µM (≈ 0.96 µg/mL)

CN[C@H](CC(C)C)C(=O)N[C@H]1C(=O)N[C@@H](CC(N)=O)C(=O)N[C@H]2C(=O)N[C@H]3C(=O)N[C@H](C(=O)N[C@H](C(=O)O)c4cc(O)cc(O)c4-c4cc3ccc4O)[C@H](O)c3ccc(c(Cl)c3)Oc3cc2cc(c3O[C@@H]2O[C@H](CO)[C@@H](O)[C@H](O)[C@H]2O[C@H]2C[C@](C)(N)[C@H](O)[C@H](C)O2)Oc2ccc(cc2Cl)[C@H]1O [VANCOMYCIN]
inhibition (Staphylococcus aureus [3]): inactive | MBC (Streptococcus pneumoniae [4]): 1 µg/mL (≈ 0.69 µM) | MBC (Streptococcus pneumoniae [5]): 1 µg/mL (≈ 0.69 µM) | MBC (Enterococcus faecium [6]): > 64 µg/mL | MBC (Enterococcus faecalis [7]): 64 µg/mL (≈ 44.2 µM) | MIC (Streptococcus pneumoniae [8]): 1 µg/mL (≈ 0.69 µM) | MIC (Listeria monocytogenes): 0.5 µg/mL (≈ 0.345 µM) | MIC (Streptococcus pneumoniae [9]): 0.5 µg/mL (≈ 0.345 µM) | MIC (Enterococcus faecium [10]): > 64 µg/mL | MIC (Enterococcus faecalis [11]): 32 µg/mL (≈ 22.1 µM) | MBC (Staphylococcus aureus [12]): > 64 µg/mL | MBC (Staphylococcus aureus [13]): > 64 µg/mL | MBC (Staphylococcus aureus [14]): 1 µg/mL (≈ 0.69 µM) | MBC (Staphylococcus aureus [15]): 1 µg/mL (≈ 0.69 µM) | MBC (Staphylococcus aureus [16]): 1 µg/mL (≈ 0.69 µM) | MBC (Staphylococcus aureus [17]): 1 µg/mL (≈ 0.69 µM) | MBC (Staphylococcus aureus [18]): 1 µg/mL (≈ 0.69 µM) | MBC (Staphylococcus aureus [19]): 1 µg/mL (≈ 0.69 µM) | MBC (Staphylococcus aureus [20]): 1 µg/mL (≈ 0.69 µM) | MBC (Staphylococcus aureus [21]): ≤ 0.5 µg/mL | MIC (Staphylococcus aureus [22]): > 64 µg/mL | MIC (Staphylococcus aureus [23]): > 64 µg/mL | MIC (Staphylococcus aureus [24]): ≤ 0.5 µg/mL | inhibition (Staphylococcus aureus [25]): inactive | inhibition (Staphylococcus aureus [26]): Active

C/C(=N\NC(=N)N)c1sc(-c2ccc(N3CCC3)cc2)nc1C
MIC (Staphylococcus aureus [1]): > 128 µg/mL

C/C(=N\NC(=N)N)c1sc(-c2ccc(N3CCC(C)CC3)cc2)nc1C
MIC (Staphylococcus aureus [1]): 16 µg/mL (≈ 43.2 µM)
